Results from the RNAGym collection of RNA variant scans (doi:10.1101/gad.245936.114).
This sample holds only a part of the variants without activity.

B1: tRNA (parent)
chain: CUCUCGGUAGCCAAGUUGGUUUAAGGCGCAAGACUUUAAUUUAUCACUACGAAAUCUUGAGAUCGGGCGUUCGACUCGCCCCCGGGAGAUUUUUUCCUCGAGCAA

Variants of: B1
Test: nonsense suppression (GFP-seq) (ratio to wild type); higher = more function; SUP4oc tRNA, yeast GFP reporter sort-seq
In short: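 Each variant's nonsense suppression (GFPSEQ) is a cell-share-weighted bin median GFP/RFP relative to the unmutated parent tRNA. Yeast with genome-integrated tRNA variants from a ~3% random-mutation library, a galactose-driven GFP ochre reporter and RFP were grown in raffinose/galactose medium with 80 mg/L adenine, then sorted into GFP/RFP bins for Illumina sequencing. Variants needed ≥100 reads and ≥30 cells.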

Compared with U17C A30G A31G, U2C G32A A54G is lower in nonsense suppression: 0.0827 for the first, ≤ 0.026 for the second.

Going from G65C C81G to U16G G67A, the nonsense suppression falls from 1.06 to 0.178.

C1G U8G U63C G73U and C5U G66U G78A cannot be ordered by nonsense suppression: ≤ 0.026 for the first, ≤ 0.026 for the second.

First: A54C G78A
Second: A14C U20G
The nonsense suppression of the first is higher: 0.107 for the first, ≤ 0.026 for the second.

First: C11A A14G U63C
Second: A54C A60G
The nonsense suppression of the first is lower: ≤ 0.026 for the first, 0.0773 for the second.

C56A G65C and A9C G61C G73C cannot be ordered by nonsense suppression: ≤ 0.026 for the first, ≤ 0.026 for the second.

Going from A60C G73C to C1U U4G C5U A31G C81A, the nonsense suppression falls from 0.0519 to ≤ 0.026.

G59U U70C C72A and C77A C81U cannot be ordered by nonsense suppression: ≤ 0.026 for the first, ≤ 0.026 for the second.

First: U21A C34G C82U A89U
Second: U22C G25C
The nonsense suppression of the first is lower: ≤ 0.026 for the first, 0.0473 for the second.

First: G67A C80U
Second: U22C G26A U57G
The nonsense suppression of the first is higher: 0.0261 for the first, ≤ 0.026 for the second.

First: G19U A24G G78C A89C
Second: U21C A60U C68U
The nonsense suppression of the first is lower: ≤ 0.026 for the first, 1.05 for the second.

Going from U2C A23G A62C G67A to U55C G61A, the nonsense suppression rises from ≤ 0.026 to 0.194.

Compared with A13C C27U, G78U is higher in nonsense suppression: 0.0494 for the first, 0.63 for the second.

Compared with U22C C68U, G18A A30G is lower in nonsense suppression: 1.16 for the first, 0.0263 for the second.

Compared with U4G C75U, A54U A62G is lower in nonsense suppression: 1.1 for the first, 0.0321 for the second.

Compared with G32U C56G, U4G A60U is higher in nonsense suppression: 0.207 for the first, 1.12 for the second.

Compared with A62U, C1A U16A G88C is lower in nonsense suppression: 0.193 for the first, ≤ 0.026 for the second.

Compared with G10A G32C G88C, A24C G26U is higher in nonsense suppression: ≤ 0.026 for the first, 0.038 for the second.

A24G C68A C82G G84U and A30U C79G cannot be ordered by nonsense suppression: ≤ 0.026 for the first, ≤ 0.026 for the second.

Going from A24C G69U to C27A G78U, the nonsense suppression rises from ≤ 0.026 to 0.0309.

First: U2A A24G G25A
Second: A33U U63A
The nonsense suppression of the first is lower: ≤ 0.026 for the first, 0.0268 for the second.

Going from C80U A87U to G78A G86A G88C, the nonsense suppression falls from 0.035 to ≤ 0.026.

Compared with U17G U63A C75A G85A, A23U A62C is lower in nonsense suppression: 1.08 for the first, ≤ 0.026 for the second.

Compared with A30G A33G, G28C U57C is lower in nonsense suppression: 0.046 for the first, 0.0349 for the second.

Going from A30U G69U C80U to C81U G84U, the nonsense suppression rises from ≤ 0.026 to 0.065.

Compared with G32U U63A C82U, A30U C82G is lower in nonsense suppression: 0.0283 for the first, ≤ 0.026 for the second.

First: C1G C27A U55G
Second: A13C G61U C68U
The nonsense suppression of the first is lower: ≤ 0.026 for the first, 0.414 for the second.

First: G28U A62G U63A A74C
Second: U4G G6A
The nonsense suppression of the first is lower: ≤ 0.026 for the first, 0.0297 for the second.

First: C75A
Second: A33G C80U
The nonsense suppression of the first is higher: 0.996 for the first, 0.0422 for the second.

First: U16C C83U
Second: C5G U55C G69C G86U
The nonsense suppression of the first is higher: 0.5 for the first, ≤ 0.026 for the second.

C12A A89G and U20A U57A cannot be ordered by nonsense suppression: ≤ 0.026 for the first, ≤ 0.026 for the second.

A31G U71A G73A C77U and C11A U71C cannot be ordered by nonsense suppression: ≤ 0.026 for the first, ≤ 0.026 for the second.

First: A54C C81U
Second: U21C A30G
The nonsense suppression of the first is lower: 0.21 for the first, 0.967 for the second.

Going from A9G A60G to C3U U8G U58G C80A C82G G86C, the nonsense suppression falls from 0.222 to ≤ 0.026.

C11A U63G and C1G U8C U55G G69C cannot be ordered by nonsense suppression: ≤ 0.026 for the first, ≤ 0.026 for the second.

C5U U55C G88A and A14U A60C G66A G67A cannot be ordered by nonsense suppression: ≤ 0.026 for the first, ≤ 0.026 for the second.

Going from A14G U16G C64U to U4G C12G, the nonsense suppression rises from ≤ 0.026 to 0.0311.

Compared with U8G A13C G28C C64U U70A C72U G84U, G66A C75U is higher in nonsense suppression: ≤ 0.026 for the first, 0.368 for the second.

First: A9G U21A
Second: U22A G25U
The nonsense suppression of the first is higher: 0.36 for the first, 0.0283 for the second.

First: A14U U71A
Second: U21C U76C
The nonsense suppression of the first is lower: ≤ 0.026 for the first, 1.06 for the second.

C29G C34G and G7A G25U cannot be ordered by nonsense suppression: ≤ 0.026 for the first, ≤ 0.026 for the second.

Compared with U22A G78A, A23G A60C is lower in nonsense suppression: 0.283 for the first, 0.241 for the second.

Going from U21C A30G A31G U63C to A24G G61A U76C, the nonsense suppression rises from ≤ 0.026 to 0.0509.

Compared with A9G C12A, G61C U63G is higher in nonsense suppression: ≤ 0.026 for the first, 0.12 for the second.

G15A U57C G59C G78A and C27A U55G G61A C83G cannot be ordered by nonsense suppression: ≤ 0.026 for the first, ≤ 0.026 for the second.

Going from U4A C11U to U16C C82A G85A, the nonsense suppression falls from 0.0306 to ≤ 0.026.

Compared with A14U U63A, A14G A30C G61C A74U is lower in nonsense suppression: 0.0439 for the first, ≤ 0.026 for the second.

Going from G59U U63C to A9G U17C, the nonsense suppression falls from 0.868 to 0.113.

First: A30G G59C A60C
Second: U20G G61A
The nonsense suppression of the first is lower: ≤ 0.026 for the first, 0.635 for the second.

A62C G85A and G26C U63G cannot be ordered by nonsense suppression: ≤ 0.026 for the first, ≤ 0.026 for the second.

U16G C34U and A9U C12A A13C C72U C79A cannot be ordered by nonsense suppression: ≤ 0.026 for the first, ≤ 0.026 for the second.

First: A13G C68U
Second: U22G G25U G66U
The nonsense suppression of the first is higher: 0.146 for the first, ≤ 0.026 for the second.

Going from C5U C83G to C3A A13C, the nonsense suppression rises from ≤ 0.026 to 0.0261.

C11A A54C G59A U71C C80A G88C and G32A A62G U71G G78A G85A cannot be ordered by nonsense suppression: ≤ 0.026 for the first, ≤ 0.026 for the second.

Compared with G67A A74U, C1G G7A G66C A74C is lower in nonsense suppression: 0.0276 for the first, ≤ 0.026 for the second.

A14C U16G U55C and U21A U55C C79U cannot be ordered by nonsense suppression: ≤ 0.026 for the first, ≤ 0.026 for the second.

Compared with C72G G78A, G18U G19A is lower in nonsense suppression: 0.0282 for the first, ≤ 0.026 for the second.

Compared with A33G G61A, C27G U57C U58G G66A C68G is lower in nonsense suppression: 0.0709 for the first, ≤ 0.026 for the second.

First: C1U G26U C34G
Second: C1A G73A
The nonsense suppression of the first is lower: ≤ 0.026 for the first, 0.112 for the second.

Compared with G19U G28A, A31U U76A is higher in nonsense suppression: 0.0287 for the first, 0.0413 for the second.

G28U A33U and G15C U22G A23C cannot be ordered by nonsense suppression: ≤ 0.026 for the first, ≤ 0.026 for the second.

Going from C11A A30G to C34A U63A C82G, the nonsense suppression falls from 0.0331 to ≤ 0.026.

Going from G78U C83A to C1A U2A U35C U70A, the nonsense suppression falls from 0.0425 to ≤ 0.026.

Going from G15U U71A C82G to C68A C75A, the nonsense suppression rises from ≤ 0.026 to 0.0286.

First: U21G A30G
Second: U4G A54U
The nonsense suppression of the first is lower: 0.227 for the first, 0.469 for the second.

Going from A9G G15U to A24G U70G, the nonsense suppression falls from 0.0374 to ≤ 0.026.

First: G7C U21G
Second: A33G A87G
The nonsense suppression of the first is higher: 0.0521 for the first, 0.0348 for the second.

First: A24C C64G
Second: U17A G32C U71G
The nonsense suppression of the first is lower: ≤ 0.026 for the first, 0.0947 for the second.

Going from G61U C75G to A30C A31U, the nonsense suppression falls from 1.08 to ≤ 0.026.

G26A C27A and G6U G7C A33U cannot be ordered by nonsense suppression: ≤ 0.026 for the first, ≤ 0.026 for the second.

Going from A13C G67A to C27G G28A, the nonsense suppression falls from 0.0799 to ≤ 0.026.

A23G A24C C34U C72A A89U and A23C G25A cannot be ordered by nonsense suppression: ≤ 0.026 for the first, ≤ 0.026 for the second.

Going from U2C C68U A87G to U17C C29G, the nonsense suppression falls from 1.13 to ≤ 0.026.

C27U A62G and U21G C79A cannot be ordered by nonsense suppression: ≤ 0.026 for the first, ≤ 0.026 for the second.

A23G U63G and A31C G32U cannot be ordered by nonsense suppression: ≤ 0.026 for the first, ≤ 0.026 for the second.

G7A G18U and C1A A62G A74C G84A cannot be ordered by nonsense suppression: ≤ 0.026 for the first, ≤ 0.026 for the second.

First: A30G A31G A60U
Second: C3U A14G C80G
The nonsense suppression of the first is higher: 0.726 for the first, ≤ 0.026 for the second.

C56U G88U and C68A C77A cannot be ordered by nonsense suppression: ≤ 0.026 for the first, ≤ 0.026 for the second.

First: A13U U76C
Second: G67A U71C A89C
The nonsense suppression of the first is higher: 0.836 for the first, ≤ 0.026 for the second.

U2C G6U C29U and C5G A60C C64A cannot be ordered by nonsense suppression: ≤ 0.026 for the first, ≤ 0.026 for the second.

Compared with A54C G86C, C5A A13C U58A C81A is lower in nonsense suppression: 0.0725 for the first, ≤ 0.026 for the second.

C1U G69C G73C and G19C U21C G66C G84A G86A cannot be ordered by nonsense suppression: ≤ 0.026 for the first, ≤ 0.026 for the second.

Going from A30G G59A G73C to C3U A13G C34G, the nonsense suppression rises from ≤ 0.026 to 0.439.

For G7U A30G, the nonsense suppression was ≤ 0.026.
